Activity calls are given as the source filed them. No cut-off for these calls is given here.
Experiments:
[1] = biological target: Histone acetyltransferase KAT2A (Homo sapiens, UniProt Q92830); assay: Inhibition of recombinant human GST-tagged Gcn5 using H3 as substrate in presence of [3H]-acetyl-CoA by phosphor image analysis
[2] = biological target: T1, Histone acetyltransferase KAT8 (Homo sapiens) (UniProt Q9H7Z6); assay: Inhibition of human His-tagged MOF at 100 uM using histone H4 substrate by radioactive acetylation assay relative to control
T1 sequence (whole entry): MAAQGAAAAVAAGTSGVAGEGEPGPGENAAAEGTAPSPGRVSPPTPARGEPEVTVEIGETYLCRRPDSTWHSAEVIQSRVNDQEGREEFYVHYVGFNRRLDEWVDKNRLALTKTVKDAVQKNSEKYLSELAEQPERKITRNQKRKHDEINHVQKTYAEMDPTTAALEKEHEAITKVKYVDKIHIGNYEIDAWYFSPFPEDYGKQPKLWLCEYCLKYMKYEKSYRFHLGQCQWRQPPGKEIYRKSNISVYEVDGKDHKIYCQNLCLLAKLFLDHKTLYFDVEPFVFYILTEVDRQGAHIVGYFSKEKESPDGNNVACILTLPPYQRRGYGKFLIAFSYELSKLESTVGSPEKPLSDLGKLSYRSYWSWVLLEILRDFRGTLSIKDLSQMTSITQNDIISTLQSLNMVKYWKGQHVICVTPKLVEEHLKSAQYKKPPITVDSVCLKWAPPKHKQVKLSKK
Procedure, shortened: (§1)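 His6-tagged hMOF catalytic domain (173-458) from E. coli, preincubated with compound for 15 min at room temperature in modified Tris buffer pH 7.5, then given biotinylated H4-derived peptide and [3H]acetyl-CoA. Reaction ran 240 min at room temperature, was captured on a streptavidin Flashplate, washed and scintillation-counted. Percent inhibition computed; IC50 from a nonlinear dose-response fit.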

[3] = biological target: T1, Histone acetyltransferase KAT8 (Homo sapiens); assay: Inhibition of human His-tagged MOF at 50 uM using histone H4 substrate by radioactive acetylation assay relative to control; procedure, shortened: as §1
[4] = biological target: T2, Histone acetyltransferase KAT8 (Homo sapiens, UniProt Q9H7Z6); assay: Inhibition of human His-tagged MOF using histone H4 substrate by radioactive acetylation assay; procedure, shortened: as §1
T2 sequence (Q9H7Z6 whole entry): T1 sequence (whole entry)

[5] = biological target: T2, Histone acetyltransferase KAT8; assay: Inhibition of human His-tagged MOF preincubated for 10 mins followed by biotin-labeled H4K16 substrate addition measured after 30 mins in presence of acetyl-CoA by alphascreen assay
HCT-116 [6] = assay: Inhibition of colony formation in human HCT116 cells at 100 uM after 14 days by crystal violet staining based assay; type: functional, cell-based
Homo sapiens [7] = species: Homo sapiens; assay: Selectivity ratio of IC50 for HDAC1 (unknown origin) to IC50 for human His-tagged MOF by alphascreen assay
Histone deacetylase 1 = Histone deacetylase 1 (Homo sapiens, UniProt Q13547); assay: Inhibition of HDAC1 (unknown origin)
Histone deacetylase 1, sequence (Q13547 whole entry): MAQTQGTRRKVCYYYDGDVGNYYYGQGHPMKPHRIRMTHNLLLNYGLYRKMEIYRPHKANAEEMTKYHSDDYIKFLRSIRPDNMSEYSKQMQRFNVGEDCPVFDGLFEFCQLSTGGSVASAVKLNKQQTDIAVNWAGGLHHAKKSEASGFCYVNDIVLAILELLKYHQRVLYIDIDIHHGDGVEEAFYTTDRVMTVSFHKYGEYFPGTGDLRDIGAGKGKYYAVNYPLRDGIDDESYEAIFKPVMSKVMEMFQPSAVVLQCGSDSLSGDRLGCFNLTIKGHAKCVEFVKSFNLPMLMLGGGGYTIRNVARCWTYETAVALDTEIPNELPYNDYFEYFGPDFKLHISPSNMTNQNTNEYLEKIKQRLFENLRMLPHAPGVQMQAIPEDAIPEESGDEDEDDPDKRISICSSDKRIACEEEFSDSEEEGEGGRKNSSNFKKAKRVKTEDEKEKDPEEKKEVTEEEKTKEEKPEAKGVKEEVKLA

[8] = biological target: Protein arginine N-methyltransferase 1 (Homo sapiens, UniProt Q99873); assay: Inhibition of PRMT1 (unknown origin)
Protein arginine N-methyltransferase 1, sequence (Q99873 whole entry): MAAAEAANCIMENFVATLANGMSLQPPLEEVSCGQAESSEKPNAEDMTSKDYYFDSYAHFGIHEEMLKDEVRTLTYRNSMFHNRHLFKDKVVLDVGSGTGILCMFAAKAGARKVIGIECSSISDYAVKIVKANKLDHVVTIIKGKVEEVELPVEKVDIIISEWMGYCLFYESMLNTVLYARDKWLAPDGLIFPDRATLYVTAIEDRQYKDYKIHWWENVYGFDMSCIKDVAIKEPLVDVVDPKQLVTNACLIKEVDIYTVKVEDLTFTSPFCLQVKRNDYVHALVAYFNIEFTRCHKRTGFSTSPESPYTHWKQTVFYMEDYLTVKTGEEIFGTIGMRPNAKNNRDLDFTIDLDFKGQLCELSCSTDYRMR

HCT-116 [9] = assay: Upregulation of IFI16 mRNA level in human HCT116 cells at 50 to 100 uM after 3 days by quantitative real-time PCR analysis
[10] = biological target: T1, Histone acetyltransferase KAT8 (Homo sapiens); assay: Inhibition of MOF in human HCT116 cells assessed as decrease in UCP2 mRNA level after 3 days by quantitative real-time PCR analysis
[11] = biological target: T1, Histone acetyltransferase KAT8 (Homo sapiens); assay: Inhibition of MOF in human HCT116 cells assessed as decrease in H4K16 acetylation level after 24 hrs by Western blot analysis; type: cell-based
Procedure, shortened: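 HCT116 cells treated for 24 h. Lysates run on 4–16% SDS-PAGE, transferred to nitrocellulose, blocked in 5% milk/PBST, primary antibody overnight at 4 °C, HRP donkey anti-rabbit secondary at 1:10000 for 1 h; H4K16 acetylation level read.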

[12] = biological target: DNA (cytosine-5)-methyltransferase 1 (Homo sapiens, UniProt P26358); assay: Inhibition of DNMT1 (unknown origin)
DNA (cytosine-5)-methyltransferase 1, sequence (P26358 whole entry): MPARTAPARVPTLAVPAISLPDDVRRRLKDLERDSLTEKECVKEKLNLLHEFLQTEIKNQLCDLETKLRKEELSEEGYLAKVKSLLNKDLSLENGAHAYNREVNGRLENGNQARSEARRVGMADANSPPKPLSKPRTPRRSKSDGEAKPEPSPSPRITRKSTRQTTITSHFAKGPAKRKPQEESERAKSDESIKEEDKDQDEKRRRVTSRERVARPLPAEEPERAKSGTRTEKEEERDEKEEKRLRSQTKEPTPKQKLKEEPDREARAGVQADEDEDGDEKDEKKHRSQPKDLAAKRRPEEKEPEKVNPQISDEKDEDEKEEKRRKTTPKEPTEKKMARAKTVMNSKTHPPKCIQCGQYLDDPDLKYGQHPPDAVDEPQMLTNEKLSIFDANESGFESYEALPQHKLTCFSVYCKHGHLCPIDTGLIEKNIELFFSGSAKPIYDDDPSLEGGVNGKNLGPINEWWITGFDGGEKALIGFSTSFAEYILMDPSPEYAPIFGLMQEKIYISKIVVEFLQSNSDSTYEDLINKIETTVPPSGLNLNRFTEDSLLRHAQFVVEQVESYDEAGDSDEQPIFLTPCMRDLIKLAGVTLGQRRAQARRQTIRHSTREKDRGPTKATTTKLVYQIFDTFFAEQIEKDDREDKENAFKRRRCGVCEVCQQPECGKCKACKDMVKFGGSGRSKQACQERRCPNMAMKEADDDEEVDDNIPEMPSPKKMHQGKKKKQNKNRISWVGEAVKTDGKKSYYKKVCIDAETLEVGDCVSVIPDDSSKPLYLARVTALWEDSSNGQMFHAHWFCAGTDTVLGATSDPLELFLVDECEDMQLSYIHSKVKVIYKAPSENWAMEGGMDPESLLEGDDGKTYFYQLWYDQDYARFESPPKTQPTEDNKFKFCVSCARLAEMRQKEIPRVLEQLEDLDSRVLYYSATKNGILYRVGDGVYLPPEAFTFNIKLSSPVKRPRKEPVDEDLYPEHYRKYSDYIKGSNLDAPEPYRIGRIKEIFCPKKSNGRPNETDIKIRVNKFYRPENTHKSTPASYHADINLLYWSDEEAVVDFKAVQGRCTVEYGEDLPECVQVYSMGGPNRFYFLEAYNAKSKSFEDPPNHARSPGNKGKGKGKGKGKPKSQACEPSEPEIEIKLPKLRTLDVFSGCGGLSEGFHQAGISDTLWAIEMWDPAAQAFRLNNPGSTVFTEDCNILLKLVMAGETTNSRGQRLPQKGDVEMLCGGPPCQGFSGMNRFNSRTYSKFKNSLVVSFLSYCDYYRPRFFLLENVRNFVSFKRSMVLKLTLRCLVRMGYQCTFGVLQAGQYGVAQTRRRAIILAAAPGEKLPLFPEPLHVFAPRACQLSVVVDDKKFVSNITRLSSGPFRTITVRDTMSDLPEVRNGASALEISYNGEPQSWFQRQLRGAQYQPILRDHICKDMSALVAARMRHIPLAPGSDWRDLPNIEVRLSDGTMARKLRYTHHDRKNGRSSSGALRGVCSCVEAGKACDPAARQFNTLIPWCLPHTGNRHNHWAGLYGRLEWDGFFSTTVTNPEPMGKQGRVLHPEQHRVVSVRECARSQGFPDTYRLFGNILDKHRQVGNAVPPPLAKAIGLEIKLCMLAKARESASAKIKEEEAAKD

[13] = biological target: T1, Histone acetyltransferase KAT8 (Homo sapiens); assay: Inhibition of MOF in human HCT116 cells assessed as decrease in SKP2 mRNA level after 3 days by quantitative real-time PCR analysis
Homo sapiens [14] = species: Homo sapiens; assay: Selectivity ratio of IC50 for DNMT1 (unknown origin) to IC50 for human His-tagged MOF by alphascreen assay
[15] = biological target: T1, Histone acetyltransferase KAT8 (Homo sapiens); assay: Inhibition of human His-tagged MOF using constant concentration histone H4 substrate and varying levels of acetyl-CoA by radioactive acetylation assay
Homo sapiens [16] = species: Homo sapiens; assay: Selectivity ratio of IC50 for PRMT1 (unknown origin) to IC50 for human His-tagged MOF by alphascreen assay
HCT-116 [17] = assay: Inhibition of colony formation in human HCT116 cells after 14 days by crystal violet staining based assay; type: functional, cell-based
[18] = biological target: T1, Histone acetyltransferase KAT8 (Homo sapiens); assay: Inhibition of human His-tagged MOF using constant concentration acetyl-CoA and varying levels of histone H4 substrate by radioactive acetylation assay
[19] = biological target: T1, Histone acetyltransferase KAT8 (Homo sapiens); assay: (§2) Binding affinity to human His-tagged MOF by SPR analysis
Procedure, shortened: (§3)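 hMOF catalytic domain (173-458), N-terminal His6, expressed in E. coli BL21(DE3), amine-coupled to a CM5 chip in 10 mM sodium acetate pH 4.0; SPR at 25 °C in HBS (20 mM HEPES pH 7.4, 200 mM NaCl, 0.5% DMSO). Analyte 5–100 μM injected 120 s at 30 μL/min, then 300 s dissociation; Kd from a steady-state fit.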

[20] = biological target: T2, Histone acetyltransferase KAT8; assay: as §2; procedure, shortened: as §3

Histone acetyltransferase KAT2A, sequence (Q92830 whole entry): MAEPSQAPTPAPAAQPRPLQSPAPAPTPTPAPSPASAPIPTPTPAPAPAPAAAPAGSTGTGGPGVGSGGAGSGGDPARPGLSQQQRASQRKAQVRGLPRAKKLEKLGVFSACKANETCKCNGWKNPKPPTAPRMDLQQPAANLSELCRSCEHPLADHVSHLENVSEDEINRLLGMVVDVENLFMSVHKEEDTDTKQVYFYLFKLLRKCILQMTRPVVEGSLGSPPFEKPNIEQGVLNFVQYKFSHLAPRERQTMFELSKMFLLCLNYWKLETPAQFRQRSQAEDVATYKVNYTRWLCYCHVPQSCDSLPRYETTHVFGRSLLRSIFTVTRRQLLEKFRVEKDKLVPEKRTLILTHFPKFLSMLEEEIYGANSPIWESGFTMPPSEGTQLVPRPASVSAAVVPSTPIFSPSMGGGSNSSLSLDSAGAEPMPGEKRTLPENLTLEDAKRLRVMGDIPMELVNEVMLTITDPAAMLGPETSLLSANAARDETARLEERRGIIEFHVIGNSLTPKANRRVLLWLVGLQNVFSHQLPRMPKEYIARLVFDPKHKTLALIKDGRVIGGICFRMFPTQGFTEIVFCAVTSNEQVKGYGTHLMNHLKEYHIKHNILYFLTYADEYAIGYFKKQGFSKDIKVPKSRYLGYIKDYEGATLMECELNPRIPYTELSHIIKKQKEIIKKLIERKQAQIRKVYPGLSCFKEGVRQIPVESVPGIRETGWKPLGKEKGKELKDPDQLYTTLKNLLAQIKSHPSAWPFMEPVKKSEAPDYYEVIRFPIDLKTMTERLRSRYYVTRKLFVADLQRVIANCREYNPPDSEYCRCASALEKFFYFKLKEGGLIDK

inhibition [2] [%] | inhibition [3] [%] | IC50 [5] [µM] | Compound | further results
13 | 14 |  | CCN(CC)S(=O)(=O)c1ccc(/C=C/c2nc3cc(OC)ccc3s2)cc1 | 
 |  | 25 | CC1CCc2c(sc3nnn(CC(=O)Nc4cccc5ccccc45)c(=O)c23)C1 (configuration not stated) | 
 |  | 17 | Cc1ccc(-c2cc(C(=O)O)c3cc4c(C(=O)O)cc(-c5ccc(C)o5)nc4cc3n2)o1 | 
100 | 100 | 27 | CCCCCCCc1ccc(CCc2cccc(O)c2C(=O)O)cc1 | inhibition (HCT-116 [6]): Active; IC50 [4]: 15 µM
100 | 93 |  | CCN(CC)S(=O)(=O)c1ccc(/C=C/c2nc3ccccc3s2)cc1 | Ratio IC50 (Homo sapiens [7]): > 11; IC50 (Histone deacetylase 1): > 100 µM; IC50 [8]: > 100 µM; Activity (HCT-116 [9]): Active; inhibition [10]: Dose-dependent effect; inhibition [11]: Dose-dependent effect; IC50 [12]: > 100 µM; inhibition [13]: Dose-dependent effect; Ratio IC50 (Homo sapiens [14]): > 11; IC50 [4]: 6 µM; inhibition [15]: Active; Ratio IC50 (Homo sapiens [16]): > 11; inhibition (HCT-116 [17]): Dose-dependent effect; inhibition [18]: inactive
 |  | 29 | Cc1ccc(C2C(C(=O)c3cc4ccccc4o3)=C(O)C(=O)N2Cc2ccco2)cc1 (configuration not stated) | 
33 | 17 |  | Cc1ccc(CNS(=O)(=O)c2ccc(/C=C/c3nc4ccccc4s3)cc2)cc1 | 
 |  | 14 | O=C(Cc1cccc2ccccc12)Nc1ccc2nc(SCC(=O)N3CCCC3)sc2c1 | 
89 | 64 |  | CCN(CC)S(=O)(=O)c1ccc(/C=C/c2nc3cc(Cl)ccc3s2)cc1 | IC50 [4]: 30 µM
14 | 0 |  | CCN(CC)S(=O)(=O)c1ccc(/C=C/c2nc3cc(C)ccc3s2)cc1 | 

More lines, now with the values behind:

Compound | inhibition [2] [%] | inhibition [3] [%] | IC50 [5] [µM] | further results
C=C1C(=O)O[C@H](CCC)[C@H]1C(=O)O |  |  |  | IC50 [1]: 100 µM
O=S(=O)(Nc1ccccc1)c1ccc(/C=C/c2nc3ccccc3s2)cc1 | 25 | 13 |  | 
CCN(CC)S(=O)(=O)c1ccc(/C=C/c2nc3cc(C)c(C)cc3s2)cc1 | 96 | 95 |  | IC50 [4]: 7.7 µM
CCN(CC)S(=O)(=O)c1ccc(/C=C/c2nc3ccccc3s2)cc1C | 30 | 28 |  | 
CCN(CC)S(=O)(=O)c1ccc(/C=C/c2nc3ccccc3s2)cc1Cl | 12 | 7 |  | 
N#Cc1c(-c2ccccc2)cc(-c2cccs2)nc1SCC(=O)NCC(=O)O |  |  | 74 | 
CCc1nnc(NC(=O)CCSCCC(=O)Nc2nnc(CC)s2)s1 |  |  | 18 | 
CCN(CC)S(=O)(=O)c1ccc(/C=C/c2nc3cc(Br)ccc3s2)cc1 | 82 | 57 |  | IC50 [4]: 30 µM
CCN(CC)S(=O)(=O)c1ccc(/C=C/c2nc3ccc(F)cc3s2)cc1 |  |  | 6.6 to 40 | 
Oc1cc(O)c2sc3nc(-c4cccs4)cc(-c4cccs4)c3c2n1 |  |  | 23 | 
CCN(CC)S(=O)(=O)c1ccc(/C=C/c2nc3cc(F)ccc3s2)cc1 | 84 | 53 |  | Activity [19]: Dose-dependent effect; Kd [20]: 19 µM; IC50 [4]: 40 µM
CCN(CC)S(=O)(=O)c1ccc(/C=C/c2nc3ccc(Br)cc3s2)cc1 | 21 | 5 |  | 
O=C(CCCCCCC(=O)Nc1ccccc1)NO |  |  |  | inhibition [11]: Dose-dependent effect
CN(C)S(=O)(=O)c1ccc(/C=C/c2nc3ccccc3s2)cc1 | 14 | 9 |  | 
COc1ccc(CNS(=O)(=O)c2ccc(/C=C/c3nc4ccccc4s3)cc2)cc1 | 28 | 0 |  | 
O=S(=O)(NCc1ccccc1)c1ccc(/C=C/c2nc3ccccc3s2)cc1 | 11 | 1 |  | 
CCN(CC)S(=O)(=O)c1ccc(/C=C/c2nc3ccccc3s2)cc1F | 18 | 16 |  | 
